Test results taken from ChEMBL document CHEMBL3351727, “New praziquantel derivatives containing NO-donor furoxans and related furazans as active agents against Schistosoma mansoni” (Eur J Med Chem, 2014).
The source made the active and inactive calls. No cut-off for these calls is given here.

Legend:
[1] = molecular target: T1, Thioredoxin glutathione reductase (Schistosoma mansoni, UniProt Q962Y6); experiment: Inhibition of Schistosoma mansoni recombinant thioredoxin glutathione reductase assessed as 5-thio-2nitrobezoic acid formation after 3 mins
T1 sequence (Q962Y6 whole entry): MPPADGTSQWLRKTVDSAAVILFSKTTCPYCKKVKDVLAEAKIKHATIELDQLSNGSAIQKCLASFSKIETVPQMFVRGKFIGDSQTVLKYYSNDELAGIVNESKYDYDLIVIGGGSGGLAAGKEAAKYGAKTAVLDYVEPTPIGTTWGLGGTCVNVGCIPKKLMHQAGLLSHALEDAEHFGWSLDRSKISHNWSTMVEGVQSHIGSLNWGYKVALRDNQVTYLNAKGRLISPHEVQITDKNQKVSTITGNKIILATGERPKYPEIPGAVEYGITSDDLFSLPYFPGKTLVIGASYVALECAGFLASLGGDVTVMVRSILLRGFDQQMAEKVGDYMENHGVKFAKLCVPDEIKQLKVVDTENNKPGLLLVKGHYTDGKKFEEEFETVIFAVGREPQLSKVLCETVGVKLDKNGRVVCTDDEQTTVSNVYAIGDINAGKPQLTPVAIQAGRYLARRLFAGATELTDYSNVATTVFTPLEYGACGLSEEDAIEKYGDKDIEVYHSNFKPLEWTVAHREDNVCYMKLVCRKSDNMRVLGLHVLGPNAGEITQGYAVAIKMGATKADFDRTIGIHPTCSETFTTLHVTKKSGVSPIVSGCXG

Schistosoma mansoni [2] = experiment: Antiparasitic activity against Schistosoma mansoni cercariae infected in female Swiss-Webster mouse assessed as worm contraction at 50 uM after 24 to 48 hrs by stereomicroscopy; format: functional, organism-based
How it was run: (§1)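 Adult worms were washed in RPMI 1640 with 25 mM HEPES, penicillin, streptomycin and 10% FBS, then held 15–20 per well overnight at 37°C in 5% CO₂. Medium was renewed the next day. Compounds from 10 mM DMSO stocks were added at 10 or 50 μM, with equal DMSO volumes in all wells and DMSO-only negative controls. After compound removal, morphology and mobility were followed over days.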

[3] = Induction of NO release in pH 7.4 buffer solution at 5:1 excess of L-cysteine after 1 hr incubation by Griess assay; format: physicochemical; conditions: pH 7.4, 1 h
How it was run: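 Compound was incubated 1 hr at 37 °C in pH 7.4 buffer with a 5:1 molar excess of L-cysteine. Nitrite was measured by Griess reaction and reported as % NO₂⁻ (mol/mol) ± SE.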

Schistosoma mansoni [4] = experiment: Antiparasitic activity against Schistosoma mansoni infected in female Swiss-Webster mouse assessed as worm killing at 50 uM after 72 hrs by stereomicroscopy; format: functional, organism-based; how it was run: as §1
Schistosoma mansoni [5] = experiment: Antiparasitic activity against Schistosoma mansoni cercariae infected in female Swiss-Webster mouse assessed as female worm contraction at 10 uM after 24 to 48 hrs by stereomicroscopy; format: functional, organism-based; how it was run: as §1
Schistosoma mansoni [6] = experiment: Antiparasitic activity against Schistosoma mansoni infected in female Swiss-Webster mouse assessed as worm killing at 10 uM after 144 hrs by stereomicroscopy
Schistosoma mansoni [7] = experiment: Antiparasitic activity against Schistosoma mansoni cercariae infected in female Swiss-Webster mouse assessed as worm contraction at 10 uM after 24 to 48 hrs by stereomicroscopy; format: functional, organism-based; how it was run: as §1
Schistosoma mansoni [8] = experiment: Antiparasitic activity against Schistosoma mansoni infected in female Swiss-Webster mouse assessed as worm killing at 50 uM after 48 hrs by stereomicroscopy; format: functional
How it was run: (§2)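 Adult S. mansoni worms were washed in complete RPMI 1640 with 25 mM HEPES, penicillin, streptomycin and 10% FBS. They were held 15–20 per well overnight at 37°C in 5% CO₂, then moved to fresh medium. Compounds from 10 mM DMSO stocks were added to final 10 or 50 μM. Controls received an equal volume of DMSO, and worm death was scored.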

Schistosoma mansoni [9] = experiment: Antiparasitic activity against Schistosoma mansoni infected in female Swiss-Webster mouse assessed as worm killing at 10 uM after 48 hrs by stereomicroscopy; format: functional; how it was run: as §2
Schistosoma mansoni [10] = experiment: Antiparasitic activity against Schistosoma mansoni infected in female Swiss-Webster mouse assessed as worm killing at 50 uM after 144 hrs by stereomicroscopy
Schistosoma mansoni [11] = experiment: Antiparasitic activity against Schistosoma mansoni infected in female Swiss-Webster mouse assessed as worm killing at 50 uM after 24 hrs by stereomicroscopy; format: functional, organism-based; how it was run: as §1
Schistosoma mansoni [12] = experiment: Antiparasitic activity against Schistosoma mansoni cercariae infected in female Swiss-Webster mouse assessed as male worm contraction at 50 uM after 24 to 48 hrs by stereomicroscopy; format: functional, organism-based; how it was run: as §1
Schistosoma mansoni [13] = experiment: Antiparasitic activity against Schistosoma mansoni infected in female Swiss-Webster mouse assessed as worm killing at 10 uM after 96 hrs by stereomicroscopy; format: functional, organism-based; how it was run: as §1

Row | SMILES | IC50 ([1]; read-out: IC50) [nM] | Activity (Schistosoma mansoni [2]) | Activity [3] [%] | Activity (Schistosoma mansoni [4]) | Activity (Schistosoma mansoni [5]) | Activity (Schistosoma mansoni [6]) [%] | Activity (Schistosoma mansoni [7]) | Activity (Schistosoma mansoni [8]) | Activity (Schistosoma mansoni [9]) | Activity (Schistosoma mansoni [10]) [%] | Activity (Schistosoma mansoni [11]) | Activity (Schistosoma mansoni [12]) | Activity (Schistosoma mansoni [13]) | IC50 [1]
1 | N#Cc1c(C(=O)N2CC(=O)N3CCc4ccccc4C3C2)no[n+]1[O-] (stereo not given) | 316 | Active | 56.2 | Active | Active | 30 | – | – | – | – | – | – | – | –
2 | NC(=O)c1c(COc2ccc3c(c2)C2CN(C(=O)C4CCCCC4)CC(=O)N2CC3)no[n+]1[O-] (stereo not given) | 83 | inactive | 1.1 | – | – | – | inactive | inactive | inactive | – | – | – | – | –
3 | N#Cc1nonc1C(=O)N1CC(=O)N2CCc3ccccc3C2C1 (stereo not given) | > 50000 | Active | – | – | – | 20 | Active | – | – | 25 | – | – | – | –
4 | N#Cc1c(COc2ccc3c(c2)C2CN(C(=O)C4CCCCC4)CC(=O)N2CC3)no[n+]1[O-] (stereo not given) | 350 | Active | 33.8 | – | – | – | inactive | – | inactive | – | Active | – | – | –
5 | NC(=O)c1c(C(=O)N2CC(=O)N3CCc4ccccc4C3C2)no[n+]1[O-] (stereo not given) | 10 | Active | 1.8 | – | – | 30 | Active | – | – | 80 | – | – | – | –
6 | NC(=O)c1nonc1COc1ccc2c(c1)C1CN(C(=O)C3CCCCC3)CC(=O)N1CC2 (stereo not given) | > 50000 | inactive | – | – | – | – | inactive | inactive | inactive | – | – | – | – | –
7 | NC(=O)c1nonc1C(=O)N1CC(=O)N2CCc3ccccc3C2C1 (stereo not given) | > 50000 | Active | – | – | – | 23 | Active | – | – | 23 | – | – | – | –
8 | O=C(C1CCCCC1)N1CC(=O)N2CCc3ccc(OCCCOc4no[n+]([O-])c4S(=O)(=O)c4ccccc4)cc3C2C1 (stereo not given) | 8500 | – | 15.7 | – | – | – | inactive | – | Active | – | Active | Active | – | –
9 | N#Cc1c(-c2ccccc2)no[n+]1[O-] [FUROXAN] | – | inactive | – | – | – | – | inactive | – | – | – | Active | – | Active | –
10 | COC(=O)c1c(C(=O)N2CC(=O)N3CCc4ccccc4C3C2)no[n+]1[O-] (stereo not given) | 148 | Active | < 1 | – | – | 23 | Active | – | – | 50 | – | – | – | –
11 | COC(=O)c1nonc1C(=O)N1CC(=O)N2CCc3ccccc3C2C1 (stereo not given) | > 50000 | Active | – | – | – | 15 | Active | – | – | 18 | – | – | – | –
12 | O=C(C1CCCCC1)N1CC(=O)N2CCc3ccccc3C2C1 (racemic) [PRAZIQUANTEL] | – | Active | – | – | – | 15 | Active | – | – | 40 | – | – | – | Not Active
13 | N#Cc1nonc1COc1ccc2c(c1)C1CN(C(=O)C3CCCCC3)CC(=O)N1CC2 (stereo not given) | > 50000 | Active | – | – | – | – | inactive | inactive | inactive | – | – | – | – | –
14 | O=C(C1CCCCC1)N1CC(=O)N2CCc3ccc(OCCCOc4nonc4S(=O)(=O)c4ccccc4)cc3C2C1 (stereo not given) | > 50000 | Active | – | – | – | – | Active | inactive | inactive | – | – | – | – | –
